From ChEMBL document CHEMBL4390639, “Design, Synthesis, and Biological Evaluation of Novel Allosteric Protein Disulfide Isomerase Inhibitors” (J Med Chem, 2019)

Columns and labels:
U-87 MG [1] = test: Cytotoxicity against human U87MG cells assessed as inhibition of cell proliferation at <IC50 treated for 24 hrs, measured after 10 days by colony formation assay relative to control
[2] = molecular target: Protein disulfide-isomerase (Homo sapiens, UniProt P07237); test: Inhibition of recombinant human N-terminal His-tagged PDI expressed in Escherichia coli BL21 (DE3) pLysS assessed as reduction in enzyme-mediated bovine insulin aggregation
Protein disulfide-isomerase, sequence (P07237 whole entry): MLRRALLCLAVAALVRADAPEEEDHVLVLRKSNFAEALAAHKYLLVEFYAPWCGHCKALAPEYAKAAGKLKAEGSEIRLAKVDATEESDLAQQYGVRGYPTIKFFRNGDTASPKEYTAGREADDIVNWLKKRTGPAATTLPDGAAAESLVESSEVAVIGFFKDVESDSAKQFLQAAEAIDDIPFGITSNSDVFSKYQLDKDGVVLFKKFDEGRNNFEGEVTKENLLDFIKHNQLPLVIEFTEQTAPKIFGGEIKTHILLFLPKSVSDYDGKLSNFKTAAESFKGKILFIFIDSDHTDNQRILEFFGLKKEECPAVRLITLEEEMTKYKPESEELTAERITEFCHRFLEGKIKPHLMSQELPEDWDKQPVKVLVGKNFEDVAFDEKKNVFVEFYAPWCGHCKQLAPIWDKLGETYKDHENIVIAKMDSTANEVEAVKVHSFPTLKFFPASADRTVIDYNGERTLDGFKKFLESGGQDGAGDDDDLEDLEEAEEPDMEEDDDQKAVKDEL

U-87 MG [3] = test: Cytotoxicity against human U87MG cells assessed as inhibition of cell growth measured after 72 hrs by MTT assay; type: functional, cell-based, U-87MG ATCC
Outline: (§1)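 A172 and NU04 cells were seeded at 4000 cells/well and U87MG at 5000 cells/well, incubated overnight at 37 °C, 5% CO2, then exposed to compound or vehicle for 72 h. MTT (3 mg/mL) was added for 4 h, formazan was dissolved in DMSO, and absorbance was read at 570 nm. IC50 came from nonlinear regression; mean ± SD of at least three experiments.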

A 172 = test: Cytotoxicity against human A172 cells assessed as inhibition of cell growth measured after 72 hrs by MTT assay; type: functional, cell-based
Outline: as §1

[4] = Cytotoxicity against human NU04 cells assessed as inhibition of cell growth measured after 72 hrs by MTT assay; type: functional, cell-based
Outline: as §1

U-87 MG [5] = test: Inhibition of colony formation in human U87MG cells assessed as combination index at 1 to 30 uM measured after 24 hrs in presence of arsenic trioxide by crystal violet staining based assay; type: functional, U-87MG ATCC
[6] = Solubility of the compound in DMSO; type: physicochemical
U-87 MG [7] = test: Cytotoxicity against human U87MG cells assessed as inhibition of cell proliferation at <IC50 measured after 72 hrs by MTT assay relative to control; type: functional, U-87MG ATCC
[8] = Homo sapiens, U-87 MG, 72 h, read-out: IC50
[9] = Homo sapiens, A 172, 72 h, read-out: IC50
[10] = Homo sapiens, 72 h, read-out: IC50

Row | IC50 [2] | solubility [6] | Structure (SMILES) | inhibition (INH) (U-87 MG [1]) | IC50 (U-87 MG [3]; [8]) | IC50 (A 172; [9]) | IC50 [4, 10] | CI (U-87 MG [5]) | IC50 (U-87 MG [3]; u-87mg atcc) | IC50 (A 172; a 172) | IC50 [4] | inhibition (INH) (U-87 MG [7])
1 | 1.15 µM |  | N#Cc1cccc(/C=C/C(=O)c2ccc(F)c(O)c2)c1 | >50% | 22.9 µM | 16.8 µM | 10.6 µM |  |  |  |  | 
2 | 6.23 µM |  | CN(C)S(=O)(=O)c1ccc(C(=O)/C=C/c2cccc(C#N)c2)cc1 |  |  |  |  | <1 |  |  |  | 
3 | 6.64 µM |  | N#Cc1cccc(/C=C/C(=O)c2ccc(S(N)(=O)=O)cc2)c1 |  |  |  |  | <1 |  |  |  | 
4 | 1.14 µM |  | N#Cc1cccc(/C=C/C(=O)c2ccc(O)c(F)c2)c1 | >50% | 29.1 µM | 21.9 µM | 9.8 µM |  |  |  |  | 
5 | 1.05 µM | Insoluble | N#Cc1cccc(/C=C/C(=O)c2ccc(S(=O)(=O)NC3CC3)cc2)c1 |  |  |  |  |  | Nd(Insoluble) | Nd(Insoluble) | Nd(Insoluble) | 
6 | 1.23 µM |  | CCN(CC)S(=O)(=O)c1ccc(C(=O)/C=C/c2cccc(C#N)c2)cc1 |  | 17.7 µM | 26.4 µM | 19.9 µM | <1 |  |  |  | >50%
